{"source": "ChEMBL document CHEMBL1154129", "about": "“Cytotoxic polyketides from a marine-derived fungus Aspergillus glaucus” (J Nat Prod, 2008)", "format_in_all_cases": "functional, cell-based", "key": {"A549 [1]": {"system": "A549", "experiment": "Cytotoxicity against human A549 cells after 24 hrs by SRB assay", "conditions": "A549, 24 h", "method_in_brief": "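A-549 cells plated at 2 × 10^5 cells/mL, then compounds added in MeOH (2 µL per well) at several concentrations for 24 h. Cells fixed with 12% trichloroacetic acid, stained with 0.4% SRB, absorbance read at 515 nm. IC50 taken from the linear portion of log dose–response curves.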"}, "HL-60 [2]": {"system": "HL-60", "experiment": "Cytotoxicity against human HL60 cells after 72 hrs by MTT assay", "conditions": "HL-60, 72 h", "method_in_brief": "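HL60 grown in RPMI-1640 with 10% FBS at 37 °C, 5% CO2. Seeded at 5 × 10^4 cells/mL, allowed 24 h, then given compounds in MeOH (2 µL per well) at several concentrations for 72 h. MTT (5 mg/mL stock) added for 4 h, formazan dissolved in DMSO, absorbance read at 540 nm. IC50 taken from the linear portion of log dose–response curves.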"}, "A549 [3]": {"system": "A549", "experiment": "Cytotoxicity against human A549 cells at 100 uM after 24 hrs by SRB assay"}, "HL-60 [4]": {"system": "HL-60", "experiment": "Cytotoxicity against human HL60 cells at 100 uM after 72 hrs by MTT assay"}}, "note": "Active and inactive are the calls of the source. The calls are words filed in the database; no cut-off is given here."}
{"compound": "COc1cc(O)c2c(c1)[C@H]([C@H]1c3cc(C)cc(O)c3C(=O)c3c(O)cc(O)cc31)c1cc(C)cc(O)c1C2=O", "note": "(relative stereo)", "values": [{"measurement": "IC50", "setting": "A549 [1]", "result": 14.2, "unit": "µM"}, {"measurement": "IC50", "setting": "HL-60 [2]", "result": 44, "unit": "µM"}]}
{"compound": "COc1cc(O[C@H]2O[C@H](CO)[C@@H](O)[C@H]2O)cc2cccc(O)c12", "values": [{"measurement": "Activity", "setting": "A549 [3]", "result": "inactive"}, {"measurement": "Activity", "setting": "HL-60 [4]", "result": "inactive"}]}
{"compound": "COc1cc(O)cc2c1C(=O)c1c(O)cc(C)c3oc(=O)c(C(=O)c4c(C)cc(O)cc4O)c-2c13", "note": "[ASPERGIOLIDE B]", "values": [{"measurement": "IC50", "setting": "A549 [1]", "result": 0.24, "unit": "µM"}, {"measurement": "IC50", "setting": "HL-60 [2]", "result": 0.51, "unit": "µM"}]}
{"compound": "COc1cc(O[C@H]2O[C@H](CO)[C@@H](O)[C@H]2O)cc2cc(C)cc(O)c12", "values": [{"measurement": "Activity", "setting": "A549 [3]", "result": "inactive"}, {"measurement": "Activity", "setting": "HL-60 [4]", "result": "inactive"}]}
{"compound": "COc1cc(O)cc2c1C(=O)c1c(cc(C)c(C(=O)OC[C@H](O)CO)c1O)C2=O", "values": [{"measurement": "Activity", "setting": "A549 [3]", "result": "inactive"}, {"measurement": "Activity", "setting": "HL-60 [4]", "result": "inactive"}]}
{"compound": "COc1cc(O)c2c(c1)[C@@H]([C@H]1c3cc(C)cc(O)c3C(=O)c3c(O)cc(O)cc31)c1cc(C)cc(O)c1C2=O", "note": "(relative stereo)", "values": [{"measurement": "IC50", "setting": "A549 [1]", "result": 9.2, "unit": "µM"}, {"measurement": "IC50", "setting": "HL-60 [2]", "result": 7.8, "unit": "µM"}]}
{"compound": "COc1cc(O)cc2cc3c(c(O)c12)C(=O)C[C@@H](C)[C@@H]3O", "values": [{"measurement": "Activity", "setting": "A549 [3]", "result": "inactive"}, {"measurement": "Activity", "setting": "HL-60 [4]", "result": "inactive"}]}
{"compound": "COc1cc(O[C@H]2O[C@H](CO)[C@@H](O)[C@H]2O)cc2cc(C)c(C(C)=O)c(O)c12", "values": [{"measurement": "Activity", "setting": "A549 [3]", "result": "inactive"}, {"measurement": "Activity", "setting": "HL-60 [4]", "result": "inactive"}]}
